This note sets out measurements from ChEMBL document CHEMBL4706651, “Peripheral Selective Oxadiazolylphenyl Alanine Derivatives as Tryptophan Hydroxylase 1 Inhibitors for Obesity and Fatty Liver Disease” (J Med Chem, 2021).

Each structure is given as a SMILES string. Calls of active or inactive are those of the source. The rule behind the calls is not given here.

One data set addresses T1, CYP1A2 (Homo sapiens, UniProt P05177).
T1 sequence (P05177 whole entry): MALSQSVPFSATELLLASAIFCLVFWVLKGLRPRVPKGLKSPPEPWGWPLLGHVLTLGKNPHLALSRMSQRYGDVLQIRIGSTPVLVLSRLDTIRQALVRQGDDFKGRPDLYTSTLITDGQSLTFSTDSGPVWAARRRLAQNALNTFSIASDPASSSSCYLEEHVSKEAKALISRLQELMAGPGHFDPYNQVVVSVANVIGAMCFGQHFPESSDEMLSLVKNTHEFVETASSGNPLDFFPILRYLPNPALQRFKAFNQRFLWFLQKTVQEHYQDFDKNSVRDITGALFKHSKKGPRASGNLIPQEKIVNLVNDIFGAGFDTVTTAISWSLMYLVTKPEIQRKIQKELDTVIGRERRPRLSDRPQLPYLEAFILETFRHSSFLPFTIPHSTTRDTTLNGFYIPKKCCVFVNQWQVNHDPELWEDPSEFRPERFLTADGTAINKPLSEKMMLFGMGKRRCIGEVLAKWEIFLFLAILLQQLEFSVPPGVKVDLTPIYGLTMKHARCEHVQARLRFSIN
The data set can be described thus: Inhibition of CYP1A2 (unknown origin) at 10 uM relative to control. The format is ADME.

Data set [1] has as its system Mus musculus. The data set can be described thus: Anti-obesity activity in C57BL/6J mouse model of diet-induced obesity assessed as reduction in adipose tissues by measuring BAT at 10 mg/kg, ip dosed daily for 8 weeks. The format is functional, organism-based. The essentials: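 After eight weeks of daily ip dosing at 10 mg/kg with high-fat diet (60% fat calories) in C57BL/6J mice starting at 12 weeks, gross appearance of dissected eWAT, iWAT and BAT was photographed against a 1 cm × 1 cm grid.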

For data set [2], the system named is Mus musculus. The data set can be described thus: Anti-obesity activity in C57BL/6J mouse model of diet-induced obesity assessed as induction of thermogenic activity by measuring increase in Ucp1 protein expression in BAT at 10 mg/kg, ip dosed daily for 8 weeks immunohistochemistry. The format is functional, organism-based. A digest of the protocol:
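C57BL/6J mice fed a 60% fat-calorie diet from 12 weeks of age, dosed ip daily for eight weeks. For Ucp1 mRNA, total RNA was extracted from BAT or iWAT with TRIzol and analysed by quantitative RT-PCR as relative expression. UCP1 protein was detected by immunohistochemistry on five-micron paraffin sections. n = 5/group.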

One may read the inhibition as how much of the control response was suppressed. Turning to `COc1ccc(-c2nc(-c3ccc(C[C@H](N)C(=O)O)cc3)no2)cc1-c1ccc(O)cc1.Cl`, the inhibition at 10 µM against CYP1A2 was 3.2%. Also, the result in the data set with Mus musculus [1] and in the data set on Mus musculus [2] was Active.
